Source: PubChem (several laboratories)
CHT block – inhibits the human high affinity choline transporter; Q9GZV3; CHT-expressing cells, membrane potential dye, choline response; active compounds read low; B-score at 10 µM; hit rate 0.86% among 310,000; AID 488975;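 active = B-score over 3 SD under the library average, and starting fluorescence ratio not unusually high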;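 note: choline stimulus applied at its EC90 after an EC20 pre-addition; B-score computed on integrated fluorescence ratio after choline addition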
Target sequence (Q9GZV3 whole entry, looked up): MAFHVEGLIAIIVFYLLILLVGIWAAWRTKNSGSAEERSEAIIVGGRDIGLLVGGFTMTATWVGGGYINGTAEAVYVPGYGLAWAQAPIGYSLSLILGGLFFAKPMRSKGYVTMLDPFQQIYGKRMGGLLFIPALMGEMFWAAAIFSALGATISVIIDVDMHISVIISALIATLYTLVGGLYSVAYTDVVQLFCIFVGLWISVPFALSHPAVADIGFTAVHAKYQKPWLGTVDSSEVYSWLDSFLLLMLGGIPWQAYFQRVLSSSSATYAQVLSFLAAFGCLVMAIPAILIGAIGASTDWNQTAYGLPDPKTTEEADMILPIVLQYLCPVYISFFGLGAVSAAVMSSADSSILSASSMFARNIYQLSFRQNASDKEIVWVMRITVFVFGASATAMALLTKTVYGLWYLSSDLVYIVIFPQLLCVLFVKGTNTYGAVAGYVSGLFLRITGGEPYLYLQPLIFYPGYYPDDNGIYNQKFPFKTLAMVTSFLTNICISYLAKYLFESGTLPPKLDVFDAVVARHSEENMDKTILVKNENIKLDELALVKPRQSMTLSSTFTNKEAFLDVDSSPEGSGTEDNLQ
CHT PAM – allosterically activates the human high affinity choline transporter; Q9GZV3; CHT-expressing cells, membrane potential dye, choline EC20; active compounds read high; LV-AA mutant CHT in HEK293 cells; B-score at 10 µM; hit rate 0.49% among 310,000; AID 488977;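 active = initial fluorescence not abnormally high and integrated response B-score, plate-corrected, over 3 SD above library mean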
GPR7 antag – antagonists of human GPR7 (neuropeptides B/W receptor 1); GPR7-expressing cells, fluorescence antagonist assay; inhibition, % at 4.4 µM; hit rate 1.1% among 290,000; in the data active = inhibition above about 16%, passing the limit was not always enough;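 note: cells stimulated with the agonist NPW; 0% = agonist with vehicle and 100% = vehicle without agonist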
pCIP destab – p/CIP protein destabilization | decrease of EGFP signal, % at 10 µM | Q05BA5 | F442A p/CIP-EGFP cells, EGFP fluorescence, 16 h | hit rate 0.01% among 290,000;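 active = EGFP signal decrease of at least 30% at 10 µM or well 3 SD below plate mean, unless failing retest; inactive = the rest, including hits failing retest or dose response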
DSG3 Ab inh – blocks pemphigus antibody binding to human desmoglein-3; DSG3-coupled beads, scFv-anti-DSG3-GFP binding, flow cytometry; active compounds read low; P32926; binding (percent of control), % at 10 µM; hit rate 0.48% among 310,000; AID 588358;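 active = binding more than 3 SD below its plate's average and above zero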;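 note: hits lower antibody fragment binding to DSG3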
T cell modulator – T cell immune modulation candidate | response (vesicle binding), % at 7 µM | AID 2052 | hit rate 0.068% among 330,000 | 2C CD8+ T cell-vesicle binding, flow cytometry; active compounds read low;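 active = response, share of CD8 T cells binding vesicles, and their 90th percentile fluorescence all below set limits, cut at about 80% in these data, passing the limit was not always enough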;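 note: values below 100% mean blocked vesicle binding to the CD8+ T cells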
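Test system: purified 2C TCR transgenic mouse naive CD8+ T cells. Probe or stimulus: QL9-peptide-loaded Drosophila micro-vesicles bearing Ld, ICAM-1 and B7-1. Incubation: binding step 1.5 h, 37 °C, antibody labelling 20 min, ice. Measured by: flow cytometry of vesicle-bound cells.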
CHT block conf – human CHT inhibition, confirmatory screen; shares compounds with CHT block; CHT-expressing cells, choline membrane potential dye; LV-to-AA substituted CHT, HEK293 cells; CHT activity remaining % of control (active compounds read low), % at 10 µM; hit rate 70% among 2,400; AID 493221;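 active = choline transporter activity left, mean of duplicates at 10 µM, below buffer-only control mean minus 3 SD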;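 note: depolarization triggered by choline at its EC90 following an EC20 pre-addition; 0% = hemicholinium-3 full block and 100% = buffer-only control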
HEK293 MPD ctr – CHT inhibitor counter-screen hit in parental HEK293 cells | membrane potential ratio readout (active if shifted either direction beyond buffer ±3SD; no single direction) at 10 µM | hit rate 4% among 2,400 | AID 493222 | shares compounds with CHT block | membrane potential dye, choline response; active = decrease or increase beyond buffer ±3SD;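 note: parental cells lack the transporter so any hit is non-specific; ratio is peak minus trough fluorescence over baseline after EC90 choline challenge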
Starred values were filed as active, the others as inactive; i = inactive; nt = not tested or not shown. This is a sample that favours compounds with a hit; in the whole collection about 2.3% have one here.

SMILES	CHT block	CHT PAM	GPR7 antag	pCIP destab	DSG3 Ab inh	T cell modulator	CHT block conf	HEK293 MPD ctr
COc1cc(/C=C2\S/C(=N/S(=O)(=O)Cc3ccccc3)NC2=O)c([N+](=O)[O-])cc1OC	-5*	i	-6	-4	95	162	49%*	i
Cc1ccc(S(=O)(=O)N2CCCCC2)cc1NC(=O)CSc1nncn1-c1ccccc1	-6.1*	i	-13	-1	89	355	41%*	i
CCOC(=O)c1nn(-c2ccc(Cl)cc2)c2nnc(Cc3ccc(C)cc3)c(=O)n12	-5.9*	i	8	-7	108	183	i	i
Cn1ccnc1SCC(=O)Nc1ccc2nc(SCC(=O)NC3CC3)sc2c1	-16*	i	-1	-4	nt	286	21%*	i
CCOC(=O)c1cn(CC)c2cc(N3CCN(C)CC3)c(F)cc2c1=O	i	i	7	-4	95	195	nt	nt
CC1(C)CC(=O)C=C(NC2CCCCCCC2)C1	i	i	8	-10	102	141	nt	nt
Cc1cccc(NS(=O)(=O)c2cccc(C(=O)NCC(c3ccco3)N3CCCCC3)c2)c1 (centres undefined)	-6.7*	i	nt	nt	105	413	14%*	i
c1ccc(OCCSc2nnnn2C2CCCCC2)cc1	i	i	8	-9	103	274	nt	nt
Fc1ccc(NC(=S)Nc2ccc(F)c(Cl)c2)cc1Cl	-6.1*	i	-5	14	108	292	36%*	i
S=C1NCC(c2ccccc2)S1 (centres undefined)	nt	nt	nt	nt	124	nt	nt	nt
CC(C)(C)NC(=O)NC(=O)CN1CCN(c2cccc(Cl)c2)CC1	-6.9*	i	-7	0	100	154	47%*	i
O=C(O)CSc1cc(C(=O)c2ccccc2O)cn2c(=O)c3c(-c4ccccc4)csc3nc12	-7*	i	-10	-23	99	332	30%*	i
COc1cccc2sc(N(CCN(C)C)C(=O)c3ccc4c(c3)CCCC4)nc12	-10*	i	-2	-11	104	407	18%*	i
CCn1c(SCC(=O)c2ccccc2)nnc1-c1cccs1	-6.6*	i	-3	-13	100	99	68%*	i
NC(=O)CCCn1c(C(=O)c2cc(Cl)c(N)c(Cl)c2)c2ccc([N+](=O)[O-])cc2[n+]1[O-]	-8.8*	i	nt	nt	105	130	17%*	i
CN(C)Cc1c(O)ccc2occ(C(=O)c3ccccc3)c12	i	i	-9	5	99	830	nt	nt
S=C(NCCN1CCCCC1)Nc1ccccc1	i	i	-4	2	82	147	nt	nt
CCCCCCCCOC(=O)c1cc([N+](=O)[O-])c(Sc2ncnc3nc[nH]c23)c([N+](=O)[O-])c1	nt	nt	nt	nt	92	nt	nt	nt
CCN(CCn1cccn1)C(=O)c1cc(COc2c(F)cccc2F)on1	-5.5*	i	5	-20	104	283	i	i
COc1ccc(CNC(=O)C2CCN(S(=O)(=O)N3CCC(C)CC3)CC2)c(OC)c1	nt	nt	nt	nt	96	nt	nt	nt
Cc1nnc(NCc2cccc(Cl)c2)c2ccccc12	-10*	i	0	6	103	135	20%*	i
COc1ccc(CCN2CC(C(=O)NCc3ccon3)CCC2=O)cc1 (centres undefined)	nt	nt	nt	nt	93	nt	nt	nt
COc1ccc(Nc2ncnc3sccc23)cc1	i	i	-5	5	86	323	nt	nt
Oc1ccc(-c2n[nH]c(C(F)(F)F)c2-c2ccccc2)c(O)c1	-5.2*	i	1	-21	103	216	62%*	i
CCCCNC(=O)c1ccc2c(OCC)n(CCCC)nc2c1	-7.1*	i	-11	7	102	nt	57%*	i
SMILES	CHT block	CHT PAM	GPR7 antag	pCIP destab	DSG3 Ab inh	T cell modulator	CHT block conf	HEK293 MPD ctr
CCCCOC(=O)c1ccc(NC(=O)c2cc(Cl)c(Cl)cc2C(=O)O)cc1	-5.3*	i	-10	0	100	241	61%*	i
CCN(CC(=O)Nc1c(F)cccc1F)C(=O)C1CCCO1 (centres undefined)	nt	nt	nt	nt	101	nt	nt	nt
C#CCn1cc2c(c1-c1ccccc1)c(=O)n(C)c(=O)n2C	nt	nt	nt	nt	104	nt	nt	nt
COc1cc2c3c(cccc3c1)C(=O)N(CCN1CCCC1)C2=O	nt	nt	nt	nt	104	nt	nt	nt
O=S(=O)(O)c1ccc2c(c1)C(C(Cl)(Cl)Cl)OC(C(Cl)(Cl)Cl)O2 (centres undefined)	nt	nt	nt	nt	95	nt	nt	nt
N=c1n(CCN2CCCCC2)c2ccccc2n1CC(=O)c1ccc(Cl)c(Cl)c1	-5.4*	i	13	15	98	0	i	i
COc1cc2c(cc1OC)C1CCc3cc4c(cc3C1N=C2)OCO4 (centres undefined)	nt	nt	nt	nt	104	nt	nt	nt
Cc1ccc2oc(=O)cc(CN3CCC(C)CC3)c2c1	i	i	3	-9	96	272	nt	nt
C[C@@H]1CN([C@@H](C)CO)C(=O)CCCn2nncc2CO[C@H]1CN(C)C(=O)c1ccncc1	nt	nt	nt	nt	104	nt	nt	nt
CCn1c(=O)cc(OCC(=O)NC(C)c2ccc3c(c2)OCCO3)c2ccccc21 (centres undefined)	-9.5*	i	-8	-9	101	138	18%*	i
NC(N)=Nc1nc(CCN2C(=O)c3ccccc3C2=O)cs1	-6.3*	i	2	-37	nt	236	30%*	i
CCC(=O)N1CCN(c2ccc(Cl)cc2NC(=O)c2ccc(N3CCCC3)c([N+](=O)[O-])c2)CC1	i	i	-5	-5	99	310	nt	nt
O=C(CC(CC(=O)c1ccc(Cl)cc1)c1ccccc1C(=O)O)c1ccc(Cl)cc1	-5.8*	i	-9	-1	101	670	40%*	i
CC(=C\c1ccccc1)/C=C1/SC(=S)N(CCC(=O)O)C1=O	i	i	24	-2	110	149	nt	nt
OCc1ccccc1Cn1ccnc1	nt	nt	nt	nt	100	nt	nt	nt
